A short description of assay [1]: Binding affinity to Hsp90 after 4 hrs by GM-FITC based fluorescence polarization assay. The essentials:
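Commercial Hsp90 at 30 nM was mixed with GM-FITC tracer at 5 nM and serially diluted compound. Buffer: 20 mM HEPES(K) pH 7.3, 50 mM KCl, 5 mM MgCl2, 20 mM Na2MoO4, 0.01% NP40, with fresh 0.1 mg/ml bovine gamma globulin and 2 mM DTT. Shaken 4 h at 4 °C, then FP read in mP. IC50 is the concentration displacing 50% of tracer, from triplicate wells by nonlinear least-squares fit.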

Assay [2] deals with NCI-H460. Description: Cytotoxicity against human NCI-H460 cells after 72 hrs. Format: functional, cell-based. The settings on record: NCI-H460, 72 h. The essentials: (§1)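 Compounds were dissolved fresh in DMSO and diluted in culture medium. Cells were exposed for 72 h at 37 °C in medium with 10% heat-inactivated FBS under 5% CO2. IC50 reported ± SD. STO cells were grown in 50/50 DMEM-Ham's F12 with 10% FBS and 2 mM L-Gln.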

Assay [3] can be described thus: Cytotoxicity against human STO cells after 72 hrs. The format is functional, cell-based. The essentials:
as §1

For assay [4], the system named is A-431. Description: Cytotoxicity against human A431 cells after 72 hrs. The format is functional, cell-based. The settings on record: A-431, 72 h.
For assay [5], the system named is NCI-H460. Description: Cytotoxicity against human NCI-H460 cells at >1 uM after 72 hrs. The format is functional.

For the molecule `O=C1c2ccccc2C(=O)c2c(-c3ccccc3O)noc21`, the concentration for half-maximal inhibition (IC50) was 1550 nM in assay [1], over 1000 nM in assay [2], 3400 nM in assay [3] and 3400 nM in assay [4]. Moreover, the negative logarithm of the IC50 (pIC50) in assay [1] is 5.81.
As to `O=C1c2cccc(O)c2C(=O)c2c(-c3cc[n+](Cc4ccccc4)cc3)noc21.[Br-]`, the IC50 in assay [1] turned out to be 98 nM; in assay [2], 880 nM; in assay [3], 21600 nM; in assay [4], 21600 nM. The molecule further displayed a negative logarithm of the IC50 (pIC50) in assay [1] of 7.01.
On to `O=C1c2ccccc2C(=O)c2c(/C=C/c3ccccc3)noc21`, for which the IC50 was over 100000 nM in assay [1], over 1000 nM in assay [2], 120 nM in assay [3] and 320 nM in assay [4]. The same molecule gave an Activity in assay [5] of 40%.
On to `CC(=O)Oc1cccc2c1C(=O)c1c(-c3ccncc3)noc1C2=O`, for which the half-inhibitory concentration (IC50) in assay [1] amounted to 84 nM; in assay [2], 150 nM; in assay [3], 150 nM; in assay [4], 60 nM. This molecule showed a pIC50 in assay [1] of 7.08.
Consider `O=C1c2ccccc2C(=O)c2c(-c3ccncc3)noc21`, for which the IC50 in assay [1] came out at 390 nM; in assay [2] it was 140 nM; in assay [3], 11 nM; in assay [4], 56 nM. The same molecule had a pIC50 in assay [1] of 6.41.
For `O=C1c2ccccc2C(=O)c2c(-c3ccc[n+](Cc4ccccc4)c3)noc21.[Br-]` the same measures were 770 nM, 21 nM, 10 nM, 20 nM and 6.11.
Take `O=C1c2ccccc2C(=O)c2c(-c3ccccc3)noc21`: the half-inhibitory concentration (IC50) in assay [1] was 7850 nM; in assay [2], 120 nM; in assay [3], 20 nM; in assay [4], 120 nM. Also, the negative logarithm of the IC50 (pIC50) in assay [1] is recorded as 5.11.
Regarding `O=C1c2cccc(O)c2C(=O)c2c(-c3ccncc3)noc21`, the IC50 is over 100000 nM in assay [1], 880 nM in assay [2], 103 nM in assay [3] and 68 nM in assay [4].
With `COc1cc(O)c(-c2noc3c2C(=O)c2ccccc2C3=O)cc1Cl`, the half-maximal inhibitory concentration (IC50) is over 100000 nM in assay [1], over 1000 nM in assay [2], 300 nM in assay [3] and 2980 nM in assay [4].
Consider `O=C1c2cccc(O)c2C(=O)c2c(-c3ccc(F)cc3)noc21`, for which the IC50 in assay [1] was found to be 290 nM; in assay [2] it was 124 nM; in assay [3], 610 nM; in assay [4] it was 290 nM. Besides, the pIC50 in assay [1] amounted to 6.54.
For the molecule `CC(=O)Oc1cccc2c1C(=O)c1c(-c3ccc(F)cc3)noc1C2=O`, the 50% inhibitory concentration (IC50) was found to be 1940 nM in assay [1], 78 nM in assay [2], 1050 nM in assay [3] and 270 nM in assay [4].
As to `CC(=O)Oc1c2ccccc2c(OC(C)=O)c2c(-c3ccc(F)cc3)noc12`, the half-inhibitory concentration (IC50) in assay [1] was over 100000 nM; in assay [2], over 1000 nM; in assay [3] it was 670 nM; in assay [4], 690 nM.
As for `CC(=O)Oc1cccc2c1C(=O)c1c(-c3cc[n+](Cc4ccccc4)cc3)noc1C2=O.[Br-]`, the IC50 is 31 nM in assay [1], over 1000 nM in assay [2], 3960 nM in assay [3] and 3960 nM in assay [4]. Moreover, in assay [1], the pIC50 is given as 7.51. In assay [5], the Activity was 32%.
With `O=C1c2ccccc2C(=O)c2c(-c3cc[n+](Cc4cnccn4)cc3)noc21.[Br-]`, the IC50 in assay [1] stood at 680 nM; in assay [2] it was 17 nM; in assay [3], 220 nM; in assay [4], 52 nM. In addition, the pIC50 in assay [1] stood at 6.17.
For `COc1ccc(-c2noc3c2C(=O)c2cnccc2C3=O)cc1` the same measures were 1600 nM, 446 nM, 92 nM, 98 nM and 5.61.
The corresponding values for `COc1cccc2c1C(=O)c1c(-c3ccncc3)noc1C2=O` are 1900 nM, 880 nM, 261 nM, 330 nM and 5.72.
For `C[n+]1ccc(-c2noc3c2C(=O)c2ccccc2C3=O)cc1.[I-]` the same measures were 630 nM, 330 nM, 1200 nM, 480 nM and 6.2.
Regarding `O=C1c2ccncc2C(=O)c2c(-c3ccc(F)cc3)noc21`, the IC50 came out at 5600 nM in assay [1], 183 nM in assay [2], 4 nM in assay [3] and 4 nM in assay [4]. The pIC50 in assay [1] was 5.25.
`O=C1c2ccccc2C(=O)c2c(-c3ccc4[nH]ccc4c3)noc21`: the IC50 in assay [1] is over 100000 nM; in assay [2], 300 nM; in assay [3], 320 nM; in assay [4], 320 nM. This molecule had a pIC50 in assay [1] of 5.71.
For the molecule `O=C1c2ccccc2C(=O)c2c(-c3ccc(O)cc3)noc21`, the IC50 in assay [1] was over 100000 nM; in assay [2], 510 nM; in assay [3] it was 460 nM; in assay [4] it was 210 nM.
On to `O=C1c2ccccc2C(=O)c2c(-c3ccc(F)cc3)noc21`, for which the IC50 is 200000 nM in assay [1], 350 nM in assay [2], 20 nM in assay [3] and 260 nM in assay [4]. In assay [1], this molecule came in with a pIC50 of 3.7.
The corresponding values for `O=C1c2ccccc2C(=O)c2c(-c3cc(Cl)c(O)cc3O)noc21` are 4200 nM, over 1000 nM, 1000 nM, 23000 nM and 5.38.
For `COc1cccc2c1C(=O)c1c(-c3cc[n+](Cc4ccccc4)cc3)noc1C2=O.[Br-]` the same measures were 340 nM, 180 nM, 168 nM, 168 nM and 6.47.
For `O=C1c2ccccc2C(=O)c2c(-c3cccnc3)noc21` the same measures were 540 nM, 62 nM, 40 nM, 43 nM and 6.27.
Consider `COc1ccc(-c2noc3c(OC(C)=O)c4ccccc4c(OC(C)=O)c23)cc1`, for which the IC50 is over 100000 nM in assay [1], over 1000 nM in assay [2], 1000 nM in assay [3] and 1300 nM in assay [4]. Moreover, the Activity in assay [5] is 39%.
Regarding `COc1ccccc1-c1noc2c1C(=O)c1ccccc1C2=O`, the IC50 in assay [1] stood at 200000 nM; in assay [2], 290 nM; in assay [3], 660 nM; in assay [4], 130 nM. For the same molecule, the pIC50 in assay [1] came to 3.7.
On to `O=C1c2ccccc2C(=O)c2c(-c3ccccn3)noc21`, for which the IC50 in assay [1] turned out to be 1060 nM; in assay [2], 1000 nM; in assay [3], 20 nM; in assay [4], 340 nM. The molecule also came in with a pIC50 in assay [1] of 5.97.
For the molecule `C=CCNC1=C2C[C@@H](C)C[C@H](OC)[C@H](O)[C@@H](C)/C=C(\C)[C@H](OC(N)=O)[C@@H](OC)/C=C\C=C(/C)C(=O)NC(=CC1=O)C2=O` [TANESPIMYCIN], the IC50 in assay [1] amounted to 1100 nM; in assay [2], 10 nM; in assay [4], 69 nM.
As to `O=C1c2ccncc2C(=O)c2c(-c3ccncc3)noc21`, the 50% inhibitory concentration (IC50) in assay [1] worked out at 120 nM; in assay [2] it was 85 nM; in assay [3] it was 60 nM; in assay [4] it was 8.5 nM. This molecule also came in with a pIC50 in assay [1] of 6.92.
For `O=C1c2ccccc2C(=O)c2c(-c3cccc[n+]3Cc3ccccc3)noc21.[Br-]` the same measures were 200000 nM, over 1000 nM, 2240 nM, 2240 nM and 3.7.
Regarding `Cl.O=C1c2ccccc2C(=O)c2c(-c3ccc(OCCN4CCOCC4)cc3)noc21`, the half-maximal inhibitory concentration (IC50) turned out to be 1200 nM in assay [1], 866 nM in assay [2], 1130 nM in assay [3] and 440 nM in assay [4]. Besides, the pIC50 in assay [1] is 5.92.
In the case of `COc1ccc(-c2noc3c2C(=O)c2ccccc2C3=O)cc1`, the 50% inhibitory concentration (IC50) in assay [1] was determined as 5840 nM; in assay [2], 650 nM; in assay [3], 160 nM; in assay [4], 350 nM.
With `O=C1c2ccccc2C(=O)c2c(-c3ccc[n+](Cc4cnccn4)c3)noc21.[Br-]`, the IC50 in assay [1] turned out to be 510 nM; in assay [2] it was 46 nM; in assay [3], 110 nM; in assay [4], 42 nM. In assay [1], this molecule came in with a pIC50 of 6.29.
Turning to `COc1cc(OC)c(-c2noc3c2C(=O)c2ccccc2C3=O)cc1Cl`, the IC50 in assay [1] is over 100000 nM; in assay [2], 880 nM; in assay [3], 135 nM; in assay [4], 1400 nM.

For orientation: IC50 means the concentration that gives 50% inhibition. For orientation: pIC50 means the negative decadic logarithm of the IC50, by convention in mol/L. Read a high pIC50 as a low IC50.

The values are drawn from ChEMBL document CHEMBL2034908, “Isoxazolo(aza)naphthoquinones: a new class of cytotoxic Hsp90 inhibitors” (Eur J Med Chem, 2012).
